These results are taken from ChEMBL document CHEMBL3120086, “Bioactive compounds from Vitex leptobotrys” (J Nat Prod, 2014).

Molecules are shown by their SMILES. Some results are limits rather than exact numbers.

One data set concerns Human gammaherpesvirus 4. Nature of the data set: Antiviral activity against EBV infected in human Akata cells by DNA hybridization assay. The class given is functional, organism-based. The following applies: human gammaherpesvirus 4, Akata. Summed up: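 Under an NIAID agreement, testing was done at Southern Research Institute as part of a 21-virus panel. EBV activity was assessed in Akata cells by DNA hybridization, and EC50 values were derived.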

A short description of data set [1]: Selectivity index, ratio of cytotoxicity towards human Akata cells to EC50 for EBV infected in human Akata cells. The format is toxicity, cell-based. The following applies: read-out: Selectivity Index.
A short description of data set [2]: Cytotoxicity against human HOG.R5 cells infected with HIV-1 3B. The format is cell-based. An outline of the steps: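 Cytotoxicity was run in parallel with the anti-HIV assay, in the same GFP-reporter HOG·R5 line (HOS cells expressing CD4/CCR5). Cell-growth inhibition of the host cells was measured.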
The test system of data set [3] is Human immunodeficiency virus 1. Nature of the data set: Antiviral activity against HIV-1 3B/H9 infected in human HOG.R5 cells transfected with HIV1 LTR-GFP assessed as inhibition of viral replication by fluorescence analysis. The format is functional, organism-based. The following applies: Human immunodeficiency virus 1, 3B.
For data set [4], the system named is Human immunodeficiency virus 1. Nature of the data set: Antiviral activity against HIV-1 3B/H9 infected in human HOG.R5 cells transfected with HIV1 LTR-GFP assessed as inhibition of viral replication at 15.9 uM by fluorescence analysis. The class given is functional. The following applies: Human immunodeficiency virus 1, 3B.
The test system of data set [5] is Human immunodeficiency virus 1. Put plainly: Antiviral activity against HIV-1 3B/H9 infected in human HOG.R5 cells transfected with HIV1 LTR-GFP assessed as inhibition of viral replication at 10 ug/ml by fluorescence analysis. The format is functional. The following applies: Human immunodeficiency virus 1, 3B.

A word on the EC50: it is the midpoint of the concentration-response curve. A higher EC50 goes with a less potent agent. In the data set with Human gammaherpesvirus 4, `O[C@]12CO[C@@H](c3ccc4c(c3)OCO4)[C@@]1(O)CO[C@@H]2c1ccc2c(c1)OCO2` yielded an EC50 of 67 µM. Besides, the selectivity ratio in data set [1] came out at 1.2.

The CC50 is the concentration that lowers cell viability or growth by half. The IC50 is the concentration at which inhibition is half-maximal. In general, inhibition refers to the share of the control response that was lost under treatment. In the case of `COc1cc(OC)c(C(=O)/C=C/c2ccc(O)cc2)c(OC)c1`, in data set [2], the CC50 was found to be 24.4 µM. Moreover, in data set [3], the IC50 was under 15.2 µM. The molecule further yielded an EC50 in the data set on Human gammaherpesvirus 4 of 15 µM. Also, the inhibition at 15.9 µM in data set [4] is 77%. The selectivity ratio in data set [1] is 3.5.

On to `C=Cc1c(C)c2cc3nc(c4c5[nH]c(cc6nc(cc1[nH]2)C(C)=C6CC)c(C)c5C(=O)[C@@H]4C(=O)OC)[C@@H](CCC(=O)O)[C@@H]3C` [PHEOPHORBIDE A], for which the inhibition at 10 µg/mL in data set [5] was determined as 80%.
